The target in experiment [1] is T1, Signal transducer and activator of transcription 3 (Homo sapiens, UniProt P40763). Description: Inhibition of STAT3 phosphorylation at S727 residues in human MIA PaCa-2 cells at 25 uM after 12 hrs by Western blotting analysis. In kind it is cell-based. Summed up:
(§1)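 Cells lysed in M-PER after 12 h drug exposure (overnight per text); 60 µg total protein run on 10% SDS-PAGE, transferred to PVDF, probed overnight at 4 °C with phospho-specific antibodies. Panel lines (U87-MG, MDA-MB-468, MIA PaCa-2, NCI-H157, A549) given 25 µM; A375 given 0, 5, 10, 25 µM. Actin and/or vinculin loading controls.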
On the technique in general: A western blot detects proteins with antibodies after separation by electrophoresis.

A further experiment has as its system A549. The experiment in a line: Antiproliferative activity against human A549 cells measured after 48 hrs by MTS assay. In kind it is functional, cell-based. Summed up: (§2)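 Cells were exposed to a dose range of inhibitor for 48 h, and viability was read by MTS assay in triplicate. GI50 was taken as the concentration giving 50% growth inhibition, averaged from three independent experiments. A375 was cultured in RPMI-1640 with Glutamax. A549 and NCI-H157 were kept in RPMI-1640, and MIA PaCa-2 and U87-MG in DMEM.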
Background: Tetrazolium assays rely on reduction of a dye to a coloured formazan, in cell work by metabolically active cells.

In the next experiment the test system is A-375. The experiment in a line: Induction of ROS generation in human A-375 cells incubated for 18 hrs by DCFH-DA dye based flow cytometry. The following applies: dose 10-25 µM. In kind it is functional, cell-based. Summed up: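 A375 cells (1×10^6) were treated with DMSO, 10 or 25 µM for 18 h in full RPMI, then trypsinized and washed. They were loaded with 10 µM DCFH-DA (final) for 30 min at 37 °C in the dark. DCF fluorescence was read by flow cytometry (488 nm excitation, 535 nm filter).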
On the technique in general: Flow cytometry measures light scatter and fluorescence of single cells or particles in a stream.

For the next experiment, the system named is NCI-H157. Description: Antiproliferative activity against human NCI-H157 cells measured after 48 hrs by MTS assay. It is filed as functional, cell-based. Summed up:
as §2

The target in experiment [2] is Tyrosine-protein kinase JAK2 (Homo sapiens) (UniProt O60674). Description: Inhibition of JAK2 phosphorylation in human MDA-MB-468 cells at 25 uM after 12 hrs by Western blotting analysis. It is filed as cell-based. In outline: as §1
Sequence of Tyrosine-protein kinase JAK2 (Homo sapiens) (O60674 whole entry): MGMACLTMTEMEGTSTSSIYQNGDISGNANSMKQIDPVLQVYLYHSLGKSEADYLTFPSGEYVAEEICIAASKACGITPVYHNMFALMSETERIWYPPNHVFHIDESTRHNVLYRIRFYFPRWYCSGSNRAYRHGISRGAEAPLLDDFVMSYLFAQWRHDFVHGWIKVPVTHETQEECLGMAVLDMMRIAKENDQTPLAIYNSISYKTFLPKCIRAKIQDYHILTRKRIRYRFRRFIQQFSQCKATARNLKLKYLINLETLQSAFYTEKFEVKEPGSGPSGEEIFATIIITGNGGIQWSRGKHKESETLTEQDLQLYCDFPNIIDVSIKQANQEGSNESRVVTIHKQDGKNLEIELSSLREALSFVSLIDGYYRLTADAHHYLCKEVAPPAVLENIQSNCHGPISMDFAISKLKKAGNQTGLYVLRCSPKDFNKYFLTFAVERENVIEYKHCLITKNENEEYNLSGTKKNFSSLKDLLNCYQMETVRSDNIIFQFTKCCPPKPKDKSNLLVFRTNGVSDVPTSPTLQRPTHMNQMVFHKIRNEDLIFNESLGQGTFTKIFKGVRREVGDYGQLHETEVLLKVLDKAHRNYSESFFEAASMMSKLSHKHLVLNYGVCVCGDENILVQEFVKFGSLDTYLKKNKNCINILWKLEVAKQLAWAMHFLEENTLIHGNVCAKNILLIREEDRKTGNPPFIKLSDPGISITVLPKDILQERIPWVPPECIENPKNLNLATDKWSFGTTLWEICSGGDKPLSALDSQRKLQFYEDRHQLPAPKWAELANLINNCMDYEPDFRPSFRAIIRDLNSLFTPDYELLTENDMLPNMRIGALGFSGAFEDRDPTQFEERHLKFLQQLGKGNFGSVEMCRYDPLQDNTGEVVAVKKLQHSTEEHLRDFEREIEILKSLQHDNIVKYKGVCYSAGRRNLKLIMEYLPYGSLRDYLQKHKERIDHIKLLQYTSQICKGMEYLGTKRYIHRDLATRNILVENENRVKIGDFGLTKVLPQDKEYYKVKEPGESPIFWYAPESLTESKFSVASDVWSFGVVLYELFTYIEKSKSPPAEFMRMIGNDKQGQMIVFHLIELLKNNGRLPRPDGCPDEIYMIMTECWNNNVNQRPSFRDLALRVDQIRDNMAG
For experiment [3], the system named is 451Lu. Description: Induction of apoptosis in human SB-590885-resistant 451Lu cells assessed as increase in caspase-3/7 activation incubated for 45 to 60 hrs by IncuCyte Caspase-3/7 reagent based assay. In kind it is functional. The following applies: time 45-60 hrs. In outline: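 451 Lu-R cells (2000/well) were allowed to adhere for 24 h, then treated with a dose range in full medium containing IncuCyte Caspase-3/7 reagent. Wells were imaged over time with a ×10 objective. Apoptotic cell counts were normalized to percent confluence at the final time point; SEM, n = 3–4.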

Experiment [4] addresses Tyrosine-protein kinase JAK2 (Homo sapiens) (UniProt O60674). The experiment in a line: Inhibition of JAK2 phosphorylation in human U-87 MG cells at 25 uM after 12 hrs by Western blotting analysis. It is filed as cell-based. In outline:
as §1

The subject of the next experiment is T47D. Description: Anticancer activity against human T47D cells assessed as cell growth inhibition at 10 uM measured after 48 hrs by SRB assay relative to control. It is filed as functional. The following applies: read-out: GI. In outline:
(§3)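 NCI 60-cell-line screen. Cells in RPMI with 5% FBS were plated at 5,000–40,000 cells/well by doubling time and preincubated 24 h at 37 °C. Compound was added at a single 10 µM for 48 h, then cells were fixed with cold TCA (10% final) and stained with 0.4% SRB. Absorbance at 515 nm gave percent growth versus untreated control and time-zero cells.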

In experiment [5] the target is Proto-oncogene tyrosine-protein kinase Src (Homo sapiens) (UniProt P12931). Description: Inhibition of SRC phosphorylation in human NCI-H157 cells at 25 uM after 12 hrs by Western blotting analysis. It is filed as cell-based. In outline: as §1
Sequence of Proto-oncogene tyrosine-protein kinase Src (Homo sapiens) (P12931 2-536 limits assumed): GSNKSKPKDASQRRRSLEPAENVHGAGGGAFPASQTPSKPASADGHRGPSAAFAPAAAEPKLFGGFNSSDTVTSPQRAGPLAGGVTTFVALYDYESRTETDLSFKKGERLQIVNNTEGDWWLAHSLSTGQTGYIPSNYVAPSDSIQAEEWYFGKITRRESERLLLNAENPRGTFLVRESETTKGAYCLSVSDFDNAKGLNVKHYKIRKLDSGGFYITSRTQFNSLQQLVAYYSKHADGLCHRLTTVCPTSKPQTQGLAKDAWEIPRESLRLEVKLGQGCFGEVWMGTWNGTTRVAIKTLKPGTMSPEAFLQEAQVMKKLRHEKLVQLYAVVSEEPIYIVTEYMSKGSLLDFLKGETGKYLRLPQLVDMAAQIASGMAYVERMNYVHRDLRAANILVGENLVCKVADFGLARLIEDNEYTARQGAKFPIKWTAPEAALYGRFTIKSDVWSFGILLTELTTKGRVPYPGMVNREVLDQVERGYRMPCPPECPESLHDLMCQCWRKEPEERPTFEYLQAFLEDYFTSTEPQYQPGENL
For experiment [6], the target named is Tyrosine-protein kinase JAK2 (Homo sapiens) (UniProt O60674). Description: Inhibition of JAK2 phosphorylation in human MIA PaCa-2 cells at 25 uM after 12 hrs by Western blotting analysis. It is filed as cell-based. Summed up:
as §1

The subject of another experiment is MDA-MB-468. The experiment in a line: Antiproliferative activity against human MDA-MB-468 cells measured after 48 hrs by MTS assay. In kind it is functional, cell-based.
Experiment [7] has as its target T1, Signal transducer and activator of transcription 3. The experiment in a line: Inhibition of STAT3 phosphorylation at S727 residues in human NCI-H157 cells at 25 uM after 12 hrs by Western blotting analysis. In kind it is cell-based. In outline:
as §1

Experiment [8] has the same target. Description: Inhibition of STAT3 phosphorylation at Y705 residues in human U-87 MG cells at 25 uM after 12 hrs by Western blotting analysis. It is filed as cell-based. Summed up:
as §1

Experiment [9] relates to MEL1617. The experiment in a line: Antiproliferative activity against human SB-590885-resistant MEL1617 cells assessed as reduction in cell viability measured after 48 hrs by MTS assay. In kind it is functional, cell-based. In outline:
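Melanoma lines were grown in RPMI-1640 with Glutamax at 37 °C and 5% CO2. The resistant 451 Lu-R and MEL 1617-R sublines were maintained with 1 µM PLX4720. Cells were incubated with vehicle or inhibitor over a dose range, and viability was read by MTS assay in triplicate.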

Experiment [10] concerns the target Tyrosine-protein kinase JAK2 (Homo sapiens) (UniProt O60674). Description: Inhibition of JAK2 phosphorylation in human A549 cells at 25 uM after 12 hrs by Western blotting analysis. It is filed as cell-based. In outline: as §1
For experiment [11], the system named is 451Lu. The experiment in a line: Antiproliferative activity against human 451Lu cells measured after 48 hrs by MTS assay. In kind it is functional, cell-based.
Experiment [12] relates to MEL1617. The experiment in a line: Antiproliferative activity against human MEL1617 cells measured after 48 hrs by MTS assay. It is filed as functional, cell-based. Summed up:
as §2

The target in experiment [13] is T1, Signal transducer and activator of transcription 3. Description: Inhibition of IL-6 induced STAT3 activation in human A-375 cells preincubated for overnight followed by IL-6 addition and measured after 30 mins by Western blot analysis. In kind it is cell-based. Summed up: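 A375 cells were held overnight in serum-free medium with inhibitor doses, then stimulated in full medium with 25 ng/mL IL-6 for 30 min. Lysates were immunoblotted for STAT3 pY705/pS727 and Cyclin D1.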

For experiment [14], the target named is Proto-oncogene tyrosine-protein kinase Src (Homo sapiens) (UniProt P12931). Description: Inhibition of SRC phosphorylation in human MDA-MB-468 cells at 25 uM after 12 hrs by Western blotting analysis. It is filed as cell-based. Summed up: as §1
The target of experiment [15] is T1, Signal transducer and activator of transcription 3. The experiment in a line: Inhibition of STAT3 phosphorylation at S727 residues in human A-375 cells at 5 to 10 uM after 12 hrs by Western blotting analysis. It is filed as cell-based. The following applies: dose 5-10 µM. Summed up:
as §1

The test system of another experiment is MCF7. The experiment in a line: Anticancer activity against human MCF7 cells assessed as cell growth inhibition at 10 uM measured after 48 hrs by SRB assay relative to control. It is filed as functional. The conditions noted are these: read-out: GI. In outline: as §3
Another experiment concerns UO-31. The experiment in a line: Anticancer activity against human UO-31 cells assessed as cell growth inhibition at 10 uM measured after 48 hrs by SRB assay relative to control. In kind it is functional. The conditions noted are these: read-out: GI. In outline: as §3
The target in experiment [16] is Signal transducer and activator of transcription 3 (Mus musculus) (UniProt P42227). The experiment in a line: Inhibition of EGF-induced STAT3 phosphorylation in MEF assessed as reduction in STAT3 nuclear translocation preincubated overnight followed by EGF stimulation and measured after 30 mins by DAPI staining based immunofluorescence assay. The following applies: dose 5-50 µM. Summed up:
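MEF cells (2000/well) were allowed to adhere for 24 h, then held overnight in serum-free medium with inhibitor doses. They were stimulated with full RPMI containing 100 nM EGF for 30 min, then fixed in 4% paraformaldehyde and permeabilized. Cells were immunostained for STAT3 (Alexa Fluor 488) with DAPI nuclear counterstain and nuclear STAT3 was quantified by imaging; three independent experiments.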

Molecules are shown by their SMILES. Activity calls are given as the source filed them. The rule behind the calls is not given here.

T1 sequence (P40763 whole entry): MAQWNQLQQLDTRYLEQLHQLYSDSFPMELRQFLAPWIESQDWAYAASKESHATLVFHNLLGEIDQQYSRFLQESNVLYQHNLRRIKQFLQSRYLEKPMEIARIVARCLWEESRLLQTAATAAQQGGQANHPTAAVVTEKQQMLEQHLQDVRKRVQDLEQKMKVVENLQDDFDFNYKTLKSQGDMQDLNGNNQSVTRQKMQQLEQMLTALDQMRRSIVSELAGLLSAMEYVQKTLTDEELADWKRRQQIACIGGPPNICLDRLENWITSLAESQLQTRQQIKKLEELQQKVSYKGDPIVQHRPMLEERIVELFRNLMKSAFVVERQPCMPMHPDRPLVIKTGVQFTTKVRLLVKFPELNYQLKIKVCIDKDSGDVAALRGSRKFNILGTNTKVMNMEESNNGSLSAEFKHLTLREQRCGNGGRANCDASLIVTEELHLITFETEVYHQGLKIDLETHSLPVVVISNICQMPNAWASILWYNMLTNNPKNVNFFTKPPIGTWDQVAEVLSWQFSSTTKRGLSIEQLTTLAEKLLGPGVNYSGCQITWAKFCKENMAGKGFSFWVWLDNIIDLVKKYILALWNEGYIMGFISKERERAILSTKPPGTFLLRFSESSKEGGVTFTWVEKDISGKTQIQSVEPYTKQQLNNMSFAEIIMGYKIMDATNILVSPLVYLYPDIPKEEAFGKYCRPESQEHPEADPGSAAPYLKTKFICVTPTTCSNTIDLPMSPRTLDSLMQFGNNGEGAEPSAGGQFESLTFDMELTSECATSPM
Sequence of Signal transducer and activator of transcription 3 (Mus musculus) (P42227 whole entry): as the sequence (P40763 whole entry) above, with E760D counted along it

On to `C=CCn1c(SCC(=O)Nc2ccc(/C(C)=N\O)cc2)nnc1-c1cc(-c2ccccc2)nc2ccccc12`, for which the inhibition result in [1], in experiment [7], in experiment [8] and in experiment [15] was “Active” in each case. Besides, the outcome in the experiment with A549, in the experiment with NCI-H157, with MDA-MB-468, with 451Lu [11] and in the experiment on MEL1617 [12] was Active. The Activity entry in the experiment with A-375, in the experiment with 451Lu [3] and with MEL1617 [9] was “Dose-dependent effect” throughout. The inhibition result in experiment [2], in experiment [4], in experiment [5], in experiment [6], in experiment [10] and in experiment [14] was “inactive” each time. The inhibition of growth at 10 µM in the experiment on T47D and with MCF7 was 76% in each case. The inhibition entry in experiment [13] is “Dose-dependent effect”.
Take `C=CCn1c(SCC(=O)Nc2ccc(/C(C)=N\O)cc2)nnc1-c1cc(-c2ccc(Cl)cc2)nc2ccccc12`: in the experiment with UO-31, the inhibition of growth at 10 µM worked out at 100%. The inhibition result in experiment [16] is “Dose-dependent effect”.
